NPY-Y1 PAM-ag: potentiates or activates human NPY-Y1 receptor | NPY-Y1 expressing cells, potentiator/agonist activation | 0.37% of 220,000 active | activation, % at 3.6 µM | AID 1304; in the data active = activation above about 33%, passing the limit was not always enough;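 also: cells stimulated with NPY at EC10 then isoproterenol at EC100; 0% = low agonist plus stimulus and 100% = saturating agonist plus stimulus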
NPY-Y1 antag: antagonists of human neuropeptide Y receptor Y1; P25929; HEK293-CNG Y1 cells, membrane potential fluorescence; NPY at EC95, then isoproterenol; inhibition, % at 3.6 µM; 1% of 200,000 active;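 active = inhibition above the campaign mean inhibition of all tested compounds plus 3 SD, cut at about 20% in these data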;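 also: 0% = DMSO wells given NPY plus isoproterenol and 100% = isoproterenol alone without NPY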
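Material: HEK293 Y1/CNG channel cell line | Also added: NPY (25 nM), isoproterenol (1 µM), Ro 20-1724 (25 µM) | Compound: One concentration, 3.6 µM, in 0.4% DMSO | Schedule: 3 h dye uptake, 1 h room-temperature compound, 45 min post-isoproterenol | Signal: Membrane-potential fluorescent dye readout | Read-out: % inhibition of NPY effect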
NPY Y2 blocker: antagonists of human neuropeptide Y receptor Y2. NPY-Y2 expressing cells, antagonist mode. inhibition, % at 2.7 µM. 0.99% of 140,000 active. AID 793; in the data active = inhibition above about 17%;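 also: 0% = vehicle with agonist challenge and 100% = reference antagonist with challenge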
Target sequence (P49146 whole entry, looked up): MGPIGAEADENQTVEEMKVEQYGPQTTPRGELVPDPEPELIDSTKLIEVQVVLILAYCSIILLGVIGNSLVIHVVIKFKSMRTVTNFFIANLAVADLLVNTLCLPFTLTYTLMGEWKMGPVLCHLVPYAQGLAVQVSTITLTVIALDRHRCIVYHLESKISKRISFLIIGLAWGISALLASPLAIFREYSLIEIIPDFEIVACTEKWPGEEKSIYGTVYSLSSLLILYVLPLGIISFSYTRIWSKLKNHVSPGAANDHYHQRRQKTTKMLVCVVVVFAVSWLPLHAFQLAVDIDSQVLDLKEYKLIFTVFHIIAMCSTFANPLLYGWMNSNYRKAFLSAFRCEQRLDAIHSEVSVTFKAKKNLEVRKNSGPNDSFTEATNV
Insulin prom inh: TRM-6 insulin promoter activity inhibition; inhibition, % at 2 µM; TRM-6 cells, insulin promoter-eGFP reporter, imaging; reporter expression induced with tamoxifen; 0.9% of 130,000 active;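 active = inhibition above the mean plus 3 SD, with well images judged a real hit on visual review, cut at about 60% in these data, passing the limit was not always enough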
NPY2 pot ag: human NPY-Y2 potentiation or agonism, primary screen; cells expressing NPY-Y2, potentiator/agonist read-out; activation, % at 3.6 µM; 0.45% of 220,000 active; in the data active = activation above about 27%;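 also: cells stimulated with NPY near EC25 plus isoproterenol at EC100; 0% = vehicle plus submaximal agonist and 100% = vehicle plus saturating agonist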
RAM inhibit: yeast RAM network inhibition | inhibition, % at 50 µM | S. cerevisiae dse1pr::URA3 reporter, 5-FOA growth OD615, 2 d; analog-sensitive cbk1-as2 kinase mutant strain | 1.8% of 190,000 active | AID 868;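 active = inhibition above a set limit, 3 SD over mean compound inhibition, cut at about 8.4% in these data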;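 also: 0% = DMSO-only wells with no growth and 100% = 10 µM 1-NA-PP1 full growth; inhibition rescues growth on 5-FOA so higher OD means more RAM inhibition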
NPY-Y2 confirm: confirmation of human NPY-Y2 receptor potentiators or agonists | shares compounds with NPY2 pot ag | cell-based NPY-Y2 potentiator/agonist assay | activation, % at 3.6 µM | 20% of 450 active | AID 1539; in the data active = activation above about 33%
NPY-Y1 potentiator: NPY-Y1 potentiation or agonism as NPY-Y2 counter-screen; 20% of 450 active; shares compounds with NPY2 pot ag; activation, % at 3.6 µM; AID 1651; Y1 HEK293-CNG cells, membrane potential fluorescence; in the data active = activation above about 45%;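 also: cells stimulated with submaximal NPY then isoproterenol with phosphodiesterase inhibitor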
NPY-Y1 agonist 2: counter-screen for NPY-Y2 potentiators: agonists of human NPY-Y1. shares compounds with NPY2 pot ag. HEK293 Y1-CNGC, membrane potential fluorescence, agonism. activation, % at 3.6 µM. 37% of 450 active. AID 1702;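 active = activation above the mean of DMSO-only control wells plus 3 SD, cut at about 18% in these data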;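 also: cells stimulated with 1 µM isoproterenol plus the PDE inhibitor Ro 20-1724; 0% = isoproterenol with DMSO and no NPY and 100% = 40 nM NPY; Y1 agonists lower the membrane potential dye signal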
CNGC inhibitor: counter-screen for NPY-Y2 potentiators: inhibitors of CNG channel activity; inhibition, % at 3.6 µM; HEK293-CNG parental, isoproterenol cAMP, membrane potential fluorescence; 32% of 450 active; shares compounds with NPY2 pot ag;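 active = inhibition above the control-well mean plus 3 SD of those wells, cut at about 22% in these data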;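 also: 0% = DMSO with isoproterenol and 100% = DMSO without isoproterenol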
NPY-Y2 ag 2: NPY-Y2 agonism, counter-screen for Y2 potentiators; shares compounds with NPY2 pot ag; 56% of 450 active; HEK293 Y2/CNGC cells, membrane potential fluorescence, agonist mode; activation, % at 3.6 µM; AID 1710;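 active = activation above the mean of solvent-only control wells plus 3 SD, cut at about 10% in these data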;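 also: cells stimulated by isoproterenol with no NPY added so direct agonism is tested; 0% = DMSO with isoproterenol alone and 100% = NPY at EC100 plus isoproterenol; agonism lowers probe fluorescence through less cAMP and CNG channel opening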
Starred values were filed as active, the others as inactive; . = no result given. This is a sample that favours compounds with a hit; in the whole collection about 3.8% have one here.

SMILES	NPY-Y1 PAM-ag	NPY-Y1 antag	NPY Y2 blocker	Insulin prom inh	NPY2 pot ag	RAM inhibit	NPY-Y2 confirm	NPY-Y1 potentiator	NPY-Y1 agonist 2	CNGC inhibitor	NPY-Y2 ag 2
COc1ccc(NS(=O)(=O)c2ccc(OC)c(N(C)S(=O)(=O)c3ccc(Cl)cc3)c2)cc1	-10	4	3	.	35*	6	-2	-31	-22	-9	-3
O=C(COC(=O)CCc1nc2ccccc2c(=O)[nH]1)NCc1ccc(F)cc1	-17	.	.	.	102*	.	-3	-4	-13	-2	-6
CN(C)c1cccc2c1C(=O)c1ccccc1C2=O	17	-5	-6	-13	33*	0	34*	42	26*	26*	29*
CCn1c(=N)n(CC(O)c2ccccc2)c2ccccc21 (stereo not given)	-25	0	3	-38	3	2	.	.	.	.	.
N#Cc1c(-c2ccc(F)cc2)cc(-c2ccccc2)nc1SCC(=O)NCC(=O)O	15	.	.	.	71*	.	-7	-2	-5	-11	2
Cc1nn(CC(=O)OCC(=O)NC(C)c2ccccc2)c(C)c1[N+](=O)[O-] (stereo not given)	18	5	.	.	92*	-1	-8	-1	-7	-1	7
CC(C)c1ccc(NS(=O)(=O)c2ccc3[nH]cc(C(=O)N4CCC(C(N)=O)CC4)c(=O)c3c2)cc1	21	-11	-4	.	39*	1	16	32	18*	14	12*
CC(C)(C)N(Cc1cc2ccccc2[nH]c1=O)C(=O)c1cccnc1	14	-2	-1	64	85*	2	-1	0	0	1	1
CCOC(=O)C1C(=O)CC(C)(O)C(C(=O)OCC)C1c1ccc([N+](=O)[O-])cc1 (stereo not given)	-10	.	.	.	-25	.	.	.	.	.	.
O=C(Cn1c(-c2cscn2)nc2ccccc21)Nc1ccc2ccccc2c1	44	-10	-1	-7	29*	11*	18	37	27*	32*	25*
CC(C)(C)c1ccc(C(=O)NCC(=O)OCC(=O)Nc2ccc3c(c2)OCCO3)cc1	-1	2	2	0	2	5	.	.	.	.	.
Cc1cc(N)n2ncc(-c3ccc(Cl)cc3)c2n1	48	-14	-6	32	37*	1	32	52*	40*	39*	44*
N#C/C(=N\Nc1ccc(Cl)cc1)C(=O)c1ccccc1	35	-12	0	0	47*	4	19	-3	7	1	20*
N#C/C(=N/Nc1ccc(OC(F)(F)F)cc1)C(N)=S	27	.	.	.	46*	.	13	1	-10	-2	23*
CCOC(=O)c1c(NC(=O)C[n+]2ccc(Cc3ccccc3)cc2)sc(C)c1C	-5	5	.	-38	-4	1	.	.	.	.	.
Cc1cc(C)c(COc2ccc(/C=N/n3c(C)n[nH]c3=S)cc2)c(C)c1	-8	15	3	-10	-3	2	.	.	.	.	.
Cc1cc(CSc2ccccc2)ccc1NC(=O)c1ccc(CN2CCOCC2)cc1	-61	0	3	50	10	1	.	.	.	.	.
Fc1ccc(Nc2ccnc(Nc3ccc(F)cc3)n2)cc1	26	-5	-3	-12	32*	-1	21	28	15	24*	26*
COC(=O)c1ccccc1NC(=O)c1ccccc1SC	-21	11	0	-21	3	1	.	.	.	.	.
O=C(Nc1ccc2c(c1)OCO2)N1CCOCC1	-16	-4	4	-9	4	0	.	.	.	.	.
O=C(c1cc2ccccc2oc1=O)N1CCN(c2ccccn2)CC1	-6	-2	1	.	6	-1	.	.	.	.	.
CCN(CC)C(=O)c1sc2nc(-c3cccs3)cc(-c3cccs3)c2c1N	-7	.	.	.	-18	.	.	.	.	.	.
Cn1c(N)c(C(=O)N/N=C/c2ccccc2)sc1=S	43	.	.	.	40*	.	25	33	23*	33*	17*
Nc1cc(-c2ccc(Br)cc2)nn1Cc1ccccc1	31	-4	.	.	36*	2	16	-8	8	11	28*
Cc1noc(C)c1C1(O)CCCCCCCCCCC1	-4	1	1	-18	-4	2	.	.	.	.	.
O=S(=O)(/C=C/c1ccccc1)Nc1ccc(F)cc1	11	-3	.	-56	15	0	.	.	.	.	.
COc1ccc(Br)cc1CN(C)CC(=O)NCCc1ccccc1	-1	7	.	.	-16	1	.	.	.	.	.
CCCc1cc(-c2[nH]ncc2-c2ccc3c(c2)OCCCO3)c(O)cc1OC	23	1	2	30	-9	8	.	.	.	.	.
N=C(c1ccc([N+](=O)[O-])cc1)N1CCCCCC1	1	-1	.	.	0	1	.	.	.	.	.
Cc1ccccc1Nc1c(-c2ccc(N3CCOCC3)cc2)nc2cnccn12	45	.	.	.	39*	.	68*	76*	52*	48*	68*

High-throughput results: PubChem, several laboratories
